Data: ChEMBL document CHEMBL3352666, “Human Toll-like receptor 8-selective agonistic activities in 1-alkyl-1H-benzimidazol-2-amines” (J Med Chem, 2014)
Activity calls are given as the source filed them. No cut-off for these calls is given here.

What was measured:
Type in all cases: cell-based
[1] = target: Toll-like receptor 5 (Homo sapiens) (UniProt O60602); experiment: Agonist activity at human TLR5 stably expressed in HEK293 cells co-expressing secreted alkaline phosphatase assessed as NF-kappaB induction by liquid handler-assisted reporter gene assay
In short: (§1)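 HEK293 reporter cells stably co-transfected with the respective human TLR or NOD receptor plus NF-κB/AP-1-driven secreted alkaline phosphatase, kept in selection medium. About 10^5 cells/ml were incubated with graded concentrations of test compound in 384-well format. Supernatant sAP was read colorimetrically at 620 nm with an alkaline phosphatase-specific chromogen in detection medium.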

[2] = target: Toll-like receptor 2 (Homo sapiens) (UniProt O60603); experiment: Agonist activity at human TLR2 stably expressed in HEK293 cells co-expressing secreted alkaline phosphatase assessed as NF-kappaB induction by liquid handler-assisted reporter gene assay; in short: as §1
[3] = target: T1, Toll-like receptor 7 (Homo sapiens) (UniProt Q9NYK1); experiment: Agonist activity at human TLR7 stably expressed in HEK293 cells co-expressing secreted alkaline phosphatase assessed as NF-kappaB induction by liquid handler-assisted reporter gene assay; in short: as §1
T1 sequence (whole entry): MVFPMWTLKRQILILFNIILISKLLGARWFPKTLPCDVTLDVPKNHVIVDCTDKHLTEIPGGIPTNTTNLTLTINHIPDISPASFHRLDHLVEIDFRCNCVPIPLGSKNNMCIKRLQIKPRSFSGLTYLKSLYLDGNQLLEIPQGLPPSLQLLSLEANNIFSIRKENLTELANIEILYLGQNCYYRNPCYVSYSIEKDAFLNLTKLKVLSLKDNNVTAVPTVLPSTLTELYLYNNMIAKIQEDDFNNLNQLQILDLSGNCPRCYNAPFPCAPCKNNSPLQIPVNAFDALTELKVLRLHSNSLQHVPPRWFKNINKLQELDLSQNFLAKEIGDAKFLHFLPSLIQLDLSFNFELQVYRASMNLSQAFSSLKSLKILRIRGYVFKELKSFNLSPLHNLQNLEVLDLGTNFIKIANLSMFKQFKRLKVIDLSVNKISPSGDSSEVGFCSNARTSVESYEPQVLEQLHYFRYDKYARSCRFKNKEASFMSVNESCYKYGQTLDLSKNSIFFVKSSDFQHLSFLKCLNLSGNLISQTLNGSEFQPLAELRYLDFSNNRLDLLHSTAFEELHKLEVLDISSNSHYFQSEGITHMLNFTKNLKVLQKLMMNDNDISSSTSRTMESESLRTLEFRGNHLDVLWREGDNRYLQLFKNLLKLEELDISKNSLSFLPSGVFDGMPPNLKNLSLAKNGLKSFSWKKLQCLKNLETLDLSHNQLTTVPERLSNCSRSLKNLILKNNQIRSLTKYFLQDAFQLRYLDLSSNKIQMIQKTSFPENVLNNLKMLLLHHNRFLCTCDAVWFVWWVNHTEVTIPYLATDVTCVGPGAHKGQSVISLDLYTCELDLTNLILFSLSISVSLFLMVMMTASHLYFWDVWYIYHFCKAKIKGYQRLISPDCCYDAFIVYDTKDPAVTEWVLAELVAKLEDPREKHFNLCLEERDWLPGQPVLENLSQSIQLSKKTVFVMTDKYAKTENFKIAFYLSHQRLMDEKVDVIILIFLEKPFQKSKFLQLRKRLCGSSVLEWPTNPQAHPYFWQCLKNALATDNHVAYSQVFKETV

[4] = target: Nucleotide-binding oligomerization domain-containing protein 2 (Homo sapiens, UniProt Q9HC29); experiment: Agonist activity at human NOD2 stably expressed in HEK293 cells co-expressing secreted alkaline phosphatase assessed as NF-kappaB induction by liquid handler-assisted reporter gene assay; in short: as §1
[5] = target: Toll-like receptor 3 (Homo sapiens) (UniProt O15455); experiment: Agonist activity at human TLR3 stably expressed in HEK293 cells co-expressing secreted alkaline phosphatase assessed as NF-kappaB induction by liquid handler-assisted reporter gene assay; in short: as §1
[6] = target: T2, Nucleotide-binding oligomerization domain-containing protein 1 (Homo sapiens) (UniProt Q9Y239); experiment: Agonist activity at human NOD1 stably expressed in HEK293 cells co-expressing secreted alkaline phosphatase assessed as NF-kappaB induction by liquid handler-assisted reporter gene assay; in short: as §1
T2 sequence (whole entry): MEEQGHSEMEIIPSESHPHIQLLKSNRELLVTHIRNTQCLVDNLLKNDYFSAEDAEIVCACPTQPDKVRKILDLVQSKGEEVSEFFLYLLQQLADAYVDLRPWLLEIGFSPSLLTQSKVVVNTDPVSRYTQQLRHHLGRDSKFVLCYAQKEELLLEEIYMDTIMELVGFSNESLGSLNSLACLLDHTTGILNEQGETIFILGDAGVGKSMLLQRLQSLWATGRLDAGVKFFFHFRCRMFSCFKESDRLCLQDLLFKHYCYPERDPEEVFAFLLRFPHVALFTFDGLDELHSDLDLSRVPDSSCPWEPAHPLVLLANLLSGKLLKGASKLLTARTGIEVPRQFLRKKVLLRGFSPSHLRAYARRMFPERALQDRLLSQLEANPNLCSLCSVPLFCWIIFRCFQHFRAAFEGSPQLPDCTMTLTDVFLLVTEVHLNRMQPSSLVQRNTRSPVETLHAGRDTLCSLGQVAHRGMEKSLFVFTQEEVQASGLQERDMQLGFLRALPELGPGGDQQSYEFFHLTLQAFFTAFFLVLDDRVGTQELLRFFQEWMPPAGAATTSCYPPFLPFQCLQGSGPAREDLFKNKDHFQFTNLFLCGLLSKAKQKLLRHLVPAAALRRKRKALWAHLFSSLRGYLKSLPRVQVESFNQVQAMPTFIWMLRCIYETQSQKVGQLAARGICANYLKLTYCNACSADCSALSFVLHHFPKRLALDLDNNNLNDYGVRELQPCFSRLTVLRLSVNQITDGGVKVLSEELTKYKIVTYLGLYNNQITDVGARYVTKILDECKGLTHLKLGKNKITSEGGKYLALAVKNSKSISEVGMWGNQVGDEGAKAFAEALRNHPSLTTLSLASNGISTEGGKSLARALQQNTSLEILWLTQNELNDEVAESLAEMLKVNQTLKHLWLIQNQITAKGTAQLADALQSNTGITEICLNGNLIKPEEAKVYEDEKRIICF

Sequence of Toll-like receptor 3 (Homo sapiens) (O15455 whole entry, the tested form may be a part): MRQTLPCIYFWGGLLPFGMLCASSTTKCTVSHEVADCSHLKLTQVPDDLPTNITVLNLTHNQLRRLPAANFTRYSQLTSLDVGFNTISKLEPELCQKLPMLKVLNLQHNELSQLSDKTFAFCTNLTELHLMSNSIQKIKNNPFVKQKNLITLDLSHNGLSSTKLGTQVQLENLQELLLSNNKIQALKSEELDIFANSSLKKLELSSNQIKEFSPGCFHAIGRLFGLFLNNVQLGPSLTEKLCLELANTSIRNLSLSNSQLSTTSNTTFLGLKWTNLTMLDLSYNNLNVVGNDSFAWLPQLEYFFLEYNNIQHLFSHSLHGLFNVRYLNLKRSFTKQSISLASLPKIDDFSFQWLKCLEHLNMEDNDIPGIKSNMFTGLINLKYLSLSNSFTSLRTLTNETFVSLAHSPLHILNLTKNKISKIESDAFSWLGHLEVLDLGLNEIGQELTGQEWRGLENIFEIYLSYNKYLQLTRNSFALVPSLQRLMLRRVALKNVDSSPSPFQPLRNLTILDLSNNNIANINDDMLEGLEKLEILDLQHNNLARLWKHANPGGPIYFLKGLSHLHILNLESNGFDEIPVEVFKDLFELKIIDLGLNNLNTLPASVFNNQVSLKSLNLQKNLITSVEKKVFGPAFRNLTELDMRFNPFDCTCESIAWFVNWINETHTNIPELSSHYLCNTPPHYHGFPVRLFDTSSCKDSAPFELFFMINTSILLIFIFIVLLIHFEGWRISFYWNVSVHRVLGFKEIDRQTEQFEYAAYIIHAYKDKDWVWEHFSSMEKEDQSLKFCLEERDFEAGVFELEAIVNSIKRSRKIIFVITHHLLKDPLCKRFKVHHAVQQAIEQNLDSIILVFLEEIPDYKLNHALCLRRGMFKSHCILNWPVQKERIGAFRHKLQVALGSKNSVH
Sequence of Toll-like receptor 5 (Homo sapiens) (O60602 whole entry): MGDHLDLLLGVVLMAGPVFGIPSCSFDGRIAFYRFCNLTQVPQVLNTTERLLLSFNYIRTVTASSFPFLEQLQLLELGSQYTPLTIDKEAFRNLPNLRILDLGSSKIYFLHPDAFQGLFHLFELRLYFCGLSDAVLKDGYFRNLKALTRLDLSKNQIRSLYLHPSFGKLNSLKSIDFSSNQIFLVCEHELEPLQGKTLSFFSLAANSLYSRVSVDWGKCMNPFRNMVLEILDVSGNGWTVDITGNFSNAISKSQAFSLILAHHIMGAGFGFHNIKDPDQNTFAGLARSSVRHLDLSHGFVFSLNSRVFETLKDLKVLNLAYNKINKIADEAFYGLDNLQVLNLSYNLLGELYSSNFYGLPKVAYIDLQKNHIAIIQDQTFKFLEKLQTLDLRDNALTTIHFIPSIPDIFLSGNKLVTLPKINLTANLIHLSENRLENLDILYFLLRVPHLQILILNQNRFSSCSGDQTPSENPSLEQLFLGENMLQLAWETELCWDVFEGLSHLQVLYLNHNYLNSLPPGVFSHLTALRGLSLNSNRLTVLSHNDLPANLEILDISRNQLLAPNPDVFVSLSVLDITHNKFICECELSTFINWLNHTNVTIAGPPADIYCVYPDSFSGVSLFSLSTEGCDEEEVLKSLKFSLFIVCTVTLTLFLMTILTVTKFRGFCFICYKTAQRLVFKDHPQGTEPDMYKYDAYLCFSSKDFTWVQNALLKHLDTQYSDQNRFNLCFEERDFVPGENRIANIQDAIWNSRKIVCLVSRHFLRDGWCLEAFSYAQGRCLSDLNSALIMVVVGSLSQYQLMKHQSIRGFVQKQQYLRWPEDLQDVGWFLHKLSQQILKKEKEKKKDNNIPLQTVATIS
Sequence of Toll-like receptor 2 (Homo sapiens) (O60603 whole entry): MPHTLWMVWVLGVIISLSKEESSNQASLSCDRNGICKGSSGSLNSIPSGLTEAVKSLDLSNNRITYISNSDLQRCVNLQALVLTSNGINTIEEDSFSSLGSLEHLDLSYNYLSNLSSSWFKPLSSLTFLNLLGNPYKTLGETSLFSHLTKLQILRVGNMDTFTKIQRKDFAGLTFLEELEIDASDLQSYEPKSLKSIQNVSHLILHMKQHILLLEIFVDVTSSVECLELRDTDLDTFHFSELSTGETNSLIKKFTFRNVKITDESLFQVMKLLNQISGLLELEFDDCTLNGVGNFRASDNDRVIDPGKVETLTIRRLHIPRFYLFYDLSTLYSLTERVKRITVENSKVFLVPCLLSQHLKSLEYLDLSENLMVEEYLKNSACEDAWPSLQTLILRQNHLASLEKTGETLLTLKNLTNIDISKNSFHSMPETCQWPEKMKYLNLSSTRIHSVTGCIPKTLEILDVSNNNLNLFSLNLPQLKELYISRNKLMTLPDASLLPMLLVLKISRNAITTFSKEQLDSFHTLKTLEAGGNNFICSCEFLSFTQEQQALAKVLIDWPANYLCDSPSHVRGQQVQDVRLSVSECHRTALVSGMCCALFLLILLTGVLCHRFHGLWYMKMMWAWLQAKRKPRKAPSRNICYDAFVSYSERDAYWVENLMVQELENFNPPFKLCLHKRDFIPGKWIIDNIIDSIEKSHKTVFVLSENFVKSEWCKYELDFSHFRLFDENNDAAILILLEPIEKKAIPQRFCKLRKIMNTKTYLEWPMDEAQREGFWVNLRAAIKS
Sequence of Nucleotide-binding oligomerization domain-containing protein 2 (Q9HC29 whole entry, the tested form may be a part): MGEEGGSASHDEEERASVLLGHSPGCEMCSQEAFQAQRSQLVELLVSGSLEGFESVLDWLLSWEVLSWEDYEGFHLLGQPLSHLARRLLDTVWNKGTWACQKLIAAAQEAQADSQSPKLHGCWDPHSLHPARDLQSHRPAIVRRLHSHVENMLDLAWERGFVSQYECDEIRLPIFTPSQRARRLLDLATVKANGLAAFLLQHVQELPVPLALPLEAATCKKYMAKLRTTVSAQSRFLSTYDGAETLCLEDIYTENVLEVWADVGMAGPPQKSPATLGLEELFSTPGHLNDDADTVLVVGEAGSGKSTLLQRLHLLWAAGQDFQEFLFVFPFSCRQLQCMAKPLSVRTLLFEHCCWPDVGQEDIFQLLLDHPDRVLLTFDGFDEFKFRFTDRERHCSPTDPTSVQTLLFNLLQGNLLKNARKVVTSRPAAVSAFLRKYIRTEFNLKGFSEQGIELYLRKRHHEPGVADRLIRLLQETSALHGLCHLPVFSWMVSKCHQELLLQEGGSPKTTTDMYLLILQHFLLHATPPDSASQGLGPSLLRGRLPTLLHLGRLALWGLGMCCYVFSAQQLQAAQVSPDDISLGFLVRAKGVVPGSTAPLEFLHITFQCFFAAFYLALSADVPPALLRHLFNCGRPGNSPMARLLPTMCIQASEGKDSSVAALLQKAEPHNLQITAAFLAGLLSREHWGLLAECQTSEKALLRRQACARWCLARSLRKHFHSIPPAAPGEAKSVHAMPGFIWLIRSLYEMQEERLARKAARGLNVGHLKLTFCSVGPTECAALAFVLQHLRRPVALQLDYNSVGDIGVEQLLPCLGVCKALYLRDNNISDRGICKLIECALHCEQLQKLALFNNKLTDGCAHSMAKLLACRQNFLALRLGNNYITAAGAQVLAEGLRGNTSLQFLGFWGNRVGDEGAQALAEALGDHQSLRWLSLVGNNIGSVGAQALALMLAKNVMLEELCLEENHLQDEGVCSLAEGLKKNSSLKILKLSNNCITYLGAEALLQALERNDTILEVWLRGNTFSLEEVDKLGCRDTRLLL

Row | Activity [1] | Activity [2] | Activity [3] | Activity [4] | Activity [5] | Activity [6] | Structure (SMILES)
1 | inactive | inactive | inactive | inactive | inactive | inactive | CCCCCn1c(N)nc2c(Cl)cccc21
2 | inactive | inactive | inactive | inactive | inactive | inactive | CCCCOC(=O)n1c(N)nc2ccccc21
3 | inactive | inactive | inactive | inactive | inactive | inactive | CCCCCn1c(N)nc2cnccc21
4 | inactive | inactive | inactive | inactive | inactive | inactive | CCCCCn1c(N)nc2c(F)cccc21
5 | inactive | inactive | inactive | inactive | inactive | inactive | CCCCCn1c(N)nc2ccc3ccccc3c21
6 | inactive | inactive | inactive | inactive | inactive | inactive | CCCCCn1c(N)nc2ccncc21
7 | inactive | inactive | inactive | inactive | inactive | inactive | CCCCCn1c(N)nc2c([N+](=O)[O-])cccc21
8 | inactive | inactive | inactive | inactive | inactive | inactive | CCCCCn1c(N)nc2c(Cc3ccccc3)cccc21
9 | inactive | inactive | inactive | inactive | inactive | inactive | CCCCC1(O)C(N)=Nc2ccccc21 (stereo unspecified)
10 | inactive | inactive | inactive | inactive | inactive | inactive | Nc1nc2ccccc2n1Cc1ccccc1
11 | inactive | inactive | inactive | inactive | inactive | inactive | CCCCCn1c(N)nc2c(Br)cccc21
12 | inactive | inactive | inactive | inactive | inactive | inactive | CCCCCn1c(N)nc2c(C)cccc21
13 | inactive | inactive | inactive | inactive | inactive | inactive | CCCCCn1c(N)nc2c(C(F)(F)F)cccc21
14 | inactive | inactive | inactive | inactive | inactive | inactive | CCCCCn1c(N)nc2c(-c3ccccc3)cccc21
15 | inactive | inactive | inactive | inactive | inactive | inactive | CCCCCn1c(N)nc2cccnc21
16 | inactive | inactive | inactive | inactive | inactive | inactive | CCCCCn1c(N)nc2c(OCc3ccccc3)cccc21
17 | inactive | inactive | inactive | inactive | inactive | inactive | NCc1cccc(Cn2c(N)nc3ccccc32)c1
18 | inactive | inactive | inactive | inactive | inactive | inactive | CCCCC1C(N)=Nc2ccccc21.Cl (stereo unspecified)
19 | inactive | inactive | inactive | inactive | inactive | inactive | CCCCCn1c(N)nc2ncccc21
20 | inactive | inactive | inactive | inactive | inactive | inactive | CCCCCn1c(NC(C)=O)nc2ccccc21
21 | inactive | inactive | inactive | inactive | inactive | inactive | CCCCCn1c(N)nc2cc3ccccc3cc21
